Article PMC4729448 (Molecular cancer therapeutics, 2013)
pIC50: −log10 of the molar value.

Legend:
[1] = oral administration, published literature ref 1, 10-12; cited from earlier work
[2] = Pharmacokinetic analysis in cannulated rat model; format: in vivo, Sprague Dawley rats; conditions: for observable effects in the animals following dosing: rat pharmacokinetic studies
How it was run: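 Fasted male Sprague Dawley rats fitted with carotid artery and jugular and/or femoral vein catheters. Dosed iv or orally with 0.2 micron-filtered solutions; automated sampling allowed both routes in the same animal. Plasma separated by centrifugation and stored at -80 °C. Prodrug, 2-ME2 and metabolites quantified by LC-MS/MS against deuterated internal standards. Parameters from non-parametric analysis; animals observed after dosing.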

OE33 xenograft tumors = assay: OE33 tumor xenograft in athymic nude mice; format: in vivo, athymic nude mice (BALB/c-nu/nu); conditions: 12 days; for effect on growth of established OE33 xenograft tumors: 75 mg/kg/day orogastric
OE33 cells [3] = assay: Phase-contrast cellular morphology of OE33 cells; format: cell-based; conditions: 48 h
[4] = test system: microtubule network in OE33 cells; assay: Anti-α-Tubulin immunofluorescence of microtubule network in OE33 cells; format: cell-based; conditions: 48 h
OE33 cells [5] = assay: Crystal violet cell proliferation assay; format: cell-based; conditions: for pIC50: Homo sapiens, OE33, 48 h, read-out: IC50, OE33 cell proliferation/viability
[6] = test system: microtubule distribution in OE33-tumor xenografts; assay: Anti-α-Tubulin immunofluorescence of OE33 tumor xenograft sections; format: in vivo, athymic nude mice (BALB/c-nu/nu); conditions: treated OE33-tumor xenograft sections vs untreated
[7] = Dissolution in sterile water; format: physicochemical
[8] = Sprague-Dawley, rat, plasma, iv, 5.21 mg/kg

AUC(0-t) [2, 8]	Cmax [2, 8]	half-life [2, 8]	SMILES	serum bioavailability [1]	observable effects in the animals following dosing [2]	effect on growth of established OE33 xenograft tumors (OE33 xenograft tumors)	alteration of cellular morphology compared to 2-ME2-PD1 (OE33 cells [3]; 2.5 μM or 5 μM)	microtubule disruption ([4]; 5 μM)	pIC50 (OE33 cells [5])	reduction in tumor volume relative to the control group (OE33 xenograft tumors; oral 75 mg/kg/d)	alteration of cellular morphology (OE33 cells [3]; 2.5 μM)	alteration of cellular morphology (OE33 cells [3]; 5 μM)	microtubule disruption ([4]; 2.5 μM)	IC50 fold higher than 2-ME2 (OE33 cells [5]; OE33 viability, 48 h)	microtubule distribution and cellular morphology in tumor xenografts [6]	solubility in sterile water [7]
321 ng·h/mL	1220 ng/mL	59 min	COc1cc2c(cc1O)CC[C@@H]1[C@@H]2CC[C@]2(C)[C@@H](O)CC[C@@H]12 [2-ME2, 2-Methoxyestradiol]	1 - 2%	no observable effects	inconsistent	much more drastic	totally disrupted	~5.22	–	–	–	–	–	–	–
–	–	–	COc1cc2c(cc1OCOP(=O)([O-])[O-])CC[C@@H]1[C@@H]2CC[C@]2(C)[C@@H](OC(C)=O)CC[C@@H]12.[Na+].[Na+] [2-ME2-PD1, disodium (((8R,9S,13S,14S,17S)-17-acetoxy-2-methoxy-13-methyl-7,8,9,11,12,13,14,15,16,17-decahydro-6H-cyclopenta[a]phenanthren-3-yl)oxy)methyl phosphate]	–	no observable effects	inhibited the growth	–	significantly disrupted	~4.77	60 ± 5%	mild to no alterations	atrophy	not very prominent	~3 fold	striking alteration in microtubule distribution	readily dissolves in sterile water
